In ChEMBL document CHEMBL3804761, “Synthesis of a stable and orally bioavailable englerin analogue” (Bioorg Med Chem Lett, 2016):

Legend:
Assay type in all cases: functional
[1] = test system: A498; test: Growth inhibition of human A498 cells assessed as cell growth at 10 uM incubated for 48 hrs by sulforhodamine B assay relative to control; settings: A498, 48 h, read-out: Activity
[2] = Growth inhibition of human SF268 cells assessed as cell growth at 10 uM incubated for 48 hrs by sulforhodamine B assay relative to control; settings: SF-268, 48 h, read-out: Activity
Method in brief: (§1)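 Run in the standard NCI 60-cell-line screen. Cells were exposed to drug for two days, and the read-out was sulforhodamine B staining. Compound was tested at a single final concentration of 10 µM in every line, and results are reported as growth percent.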

[3] = test system: U-251; test: Growth inhibition of human U251 cells assessed as cell growth at 10 uM incubated for 48 hrs by sulforhodamine B assay relative to control; settings: U-251, 48 h, read-out: Activity
Method in brief: (§2)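 NCI 60-cell line standard protocol, one-dose screen: single final concentration 10 µM, 2-day drug exposure, sulforhodamine B (SRB) endpoint; read-out is growth percent relative to untreated control.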

[4] = test system: A549; test: Growth inhibition of human A549/ATCC cells incubated for 48 hrs by sulforhodamine B assay; settings: A549, 48 h; for TGI: read-out: pTGI (converted)
Method in brief: (§3)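 NCI 60-cell-line panel, standard protocol. Cells exposed to compound for two days, growth read by sulforhodamine B staining. Tested at five 10-fold dilutions, top concentration 100 µM, to give dose-response curves.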

[5] = Growth inhibition of human Caki1 cells assessed as cell growth at 10 uM incubated for 48 hrs by sulforhodamine B assay relative to control; settings: CAKI-1, 48 h, read-out: Activity; method in brief: as §1
[6] = Growth inhibition of human SNB19 cells assessed as cell growth at 10 uM incubated for 48 hrs by sulforhodamine B assay relative to control; settings: SNB-19, 48 h, read-out: Activity; method in brief: as §1
[7] = test system: MDA-MB-231; test: Growth inhibition of human MDA-MB-231 cells assessed as cell growth at 10 uM incubated for 48 hrs by sulforhodamine B assay relative to control; settings: MDA-MB-231, 48 h, read-out: Activity; method in brief: as §1
[8] = test system: NCI-H522; test: Growth inhibition of human NCI-H522 cells incubated for 48 hrs by sulforhodamine B assay; settings: NCI-H522, 48 h; for TGI: read-out: pTGI (converted); method in brief: as §3
[9] = Growth inhibition of human RXF393 cells incubated for 48 hrs by sulforhodamine B assay; settings: RXF 393, 48 h
Method in brief: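 Run in the NCI 60-cell-line protocol, with 2-day drug exposure and sulforhodamine B read-out. Dose-response testing used five 10-fold dilutions starting from a high concentration of 100 µM.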

[10] = Growth inhibition of human DU145 cells assessed as cell growth at 10 uM incubated for 48 hrs by sulforhodamine B assay relative to control; settings: DU-145, 48 h, read-out: Activity; method in brief: as §1
[11] = Growth inhibition of human Hs 578T cells incubated for 48 hrs by sulforhodamine B assay; settings: for CC50: read-out: pLC50 (the source's name) (converted); for TGI: read-out: pTGI (converted)
[12] = Growth inhibition of human UACC62 cells assessed as cell growth at 10 uM incubated for 48 hrs by sulforhodamine B assay relative to control; settings: UACC-62, 48 h, read-out: Activity; method in brief: as §2
[13] = test system: SN12C; test: Growth inhibition of human SN12C cells incubated for 48 hrs by sulforhodamine B assay; settings: for CC50: read-out: pLC50 (the source's name) (converted); for TGI: read-out: pTGI (converted)
Method in brief: (§4)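 Tested in the standard NCI 60-cell-line protocol with two-day drug exposure and a sulforhodamine B endpoint. Compounds were first screened at a single final concentration of 10 µM, reported as growth percent. They were then run as five 10-fold dilutions starting from a high concentration of 100 µM to give dose-response curves.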

[14] = test system: SK-MEL-2; test: Growth inhibition of human SK-MEL-2 cells assessed as cell growth at 10 uM incubated for 48 hrs by sulforhodamine B assay relative to control; settings: SK-MEL-2, 48 h, read-out: Activity; method in brief: as §1
[15] = Growth inhibition of human MOLT4 cells assessed as cell growth at 10 uM incubated for 48 hrs by sulforhodamine B assay relative to control; settings: MOLT-4, 48 h, read-out: Activity; method in brief: as §1
[16] = test system: KM12; test: Growth inhibition of human KM12 cells assessed as cell growth at 10 uM incubated for 48 hrs by sulforhodamine B assay relative to control; settings: KM12, 48 h, read-out: Activity; method in brief: as §1
[17] = Growth inhibition of human PC3 cells assessed as cell growth at 10 uM incubated for 48 hrs by sulforhodamine B assay relative to control; settings: PC-3, 48 h, read-out: Activity; method in brief: as §1
[18] = Growth inhibition of human OVCAR8 cells incubated for 48 hrs by sulforhodamine B assay; settings: OVCAR-8, 48 h; for TGI: read-out: pTGI (converted); method in brief: as §3
[19] = Growth inhibition of human Caki1 cells incubated for 48 hrs by sulforhodamine B assay; settings: CAKI-1, 48 h; for TGI: read-out: pTGI (converted); method in brief: as §3
[20] = Growth inhibition of human UO31 cells assessed as cell growth at 10 uM incubated for 48 hrs by sulforhodamine B assay relative to control; settings: UO-31, 48 h, read-out: Activity; method in brief: as §2
[21] = test system: T47D; test: Growth inhibition of human T47D cells incubated for 48 hrs by sulforhodamine B assay; settings: for CC50: read-out: pLC50 (the source's name) (converted); for TGI: read-out: pTGI (converted); method in brief: as §4
[22] = test system: NCI-H23; test: Growth inhibition of human NCI-H23 cells incubated for 48 hrs by sulforhodamine B assay; settings: NCI-H23, 48 h; for TGI: read-out: pTGI (converted); method in brief: as §3
[23] = test system: KM12; test: Growth inhibition of human KM12 cells incubated for 48 hrs by sulforhodamine B assay; settings: KM12, 48 h; for TGI: read-out: pTGI (converted); method in brief: as §3
[24] = test system: NCI-H226; test: Growth inhibition of human NCI-H226 cells incubated for 48 hrs by sulforhodamine B assay; settings: NCI-H226, 48 h; for TGI: read-out: pTGI (converted); method in brief: as §3
[25] = Growth inhibition of human HCC2998 cells incubated for 48 hrs by sulforhodamine B assay; settings: HCC 2998, 48 h; for TGI: read-out: pTGI (converted); method in brief: as §3
[26] = Growth inhibition of human HCT116 cells incubated for 48 hrs by sulforhodamine B assay; settings: HCT-116, 48 h; for TGI: read-out: pTGI (converted); method in brief: as §3
[27] = Growth inhibition of human HOP92 cells assessed as cell growth at 10 uM incubated for 48 hrs by sulforhodamine B assay relative to control; settings: HOP-92, 48 h, read-out: Activity
Method in brief: (§5)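 Single-dose screen in the NCI 60-cell-line panel at one final concentration of 10 µM. Two-day drug exposure with a sulforhodamine B endpoint. Values are growth percent for each cell line.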

[28] = Growth inhibition of human LOXIMVI cells assessed as cell growth at 10 uM incubated for 48 hrs by sulforhodamine B assay relative to control; settings: LOX IMVI, read-out: Activity; method in brief: as §5

SMILES: CC(C)[C@@]12C[C@@H](NC(=O)CO)[C@@](C)(O1)[C@@H]1CC[C@@H](C)[C@H]1[C@@H]2OC(=O)c1ccc2ccccc2c1
- growth at 10 µM [1]: -15.2%
- growth at 10 µM [2]: 79%
- growth at 10 µM [3]: 79.3%
- GI50 [4]: 14.8 µM
- LC50 [4]: 63.1 µM
- TGI [4]: 30.2 µM
- growth at 10 µM [5]: 52.6%
- growth at 10 µM [6]: 97.2%
- growth at 10 µM [7]: 101%
- GI50 [8]: 15.5 µM
- LC50 [8]: 56.2 µM
- TGI [8]: 29.5 µM
- GI50 [9]: 6.17 µM
- CC50 ([9]; read-out: pLC50 (the source's name) (converted)): 49 µM
- TGI ([9]; read-out: pTGI (converted)): 20.4 µM
- growth at 10 µM [10]: 98.4%
- GI50 ([11]; read-out: GI50): 2.23 µM
- GI50 ([11]; read-out: pGI50 (converted)): 2.24 µM
- CC50 [11]: > 100 µM
- TGI [11]: 8.91 µM
- growth at 10 µM [12]: 85%
- GI50 [13]: 11 µM
- CC50 [13]: 55 µM
- TGI [13]: 24.5 µM
- growth at 10 µM [14]: 100%
- growth at 10 µM [15]: 74.9%
- growth at 10 µM [16]: 94.5%
- growth at 10 µM [17]: 66.9%
- GI50 [18]: 6.46 µM
- LC50 (concentration killing 50% of cells) [18]: 60.3 µM
- TGI [18]: 22.4 µM
- GI50 [19]: 10 µM
- LC50 [19]: 50.1 µM
- TGI [19]: 22.4 µM
- growth at 10 µM [20]: 63.3%
- GI50 [21]: 14.8 µM
- CC50 [21]: 56.2 µM
- TGI [21]: 28.8 µM
- GI50 [22]: 14.1 µM
- LC50 [22]: 57.5 µM
- TGI [22]: 28.2 µM
- GI50 [23]: 17.4 µM
- LC50 [23]: 61.7 µM
- TGI [23]: 32.4 µM
- GI50 [24]: 13.2 µM
- LC50 [24]: 85.1 µM
- TGI [24]: 33.1 µM
- GI50 [25]: 15.8 µM
- LC50 [25]: 57.5 µM
- TGI [25]: 30.2 µM
- GI50 [26]: 14.1 µM
- LC50 [26]: 53.7 µM
- TGI [26]: 27.5 µM

SMILES: C/C(=C\C(=O)O[C@H]1[C@@H]2[C@H](C)CC[C@H]2[C@]2(C)O[C@@]1(C(C)C)C[C@H]2NC(=O)CO)c1ccccc1
- growth at 10 µM [1]: -24.6%
- growth at 10 µM [2]: 106%
- growth at 10 µM [3]: 91.8%
- GI50 [4]: 47.9 µM
- LC50 [4]: > 100 µM
- TGI [4]: > 100 µM
- growth at 10 µM [5]: 99%
- growth at 10 µM [6]: 108%
- growth at 10 µM [7]: 99.6%
- GI50 [8]: 27.5 µM
- LC50 [8]: > 100 µM
- TGI [8]: 81.3 µM
- growth at 10 µM [10]: 119%
- GI50 ([11]; read-out: GI50): 2.24 µM
- GI50 ([11]; read-out: pGI50 (converted)): 2.24 µM
- CC50 [11]: > 100 µM
- TGI [11]: 6.92 µM
- growth at 10 µM [12]: 102%
- GI50 [13]: 11.5 µM
- CC50 [13]: > 100 µM
- TGI [13]: 66.1 µM
- growth at 10 µM [14]: 104%
- growth at 10 µM [15]: 125%
- growth at 10 µM [16]: 112%
- growth at 10 µM [17]: 83.1%
- GI50 [18]: 7.59 µM
- LC50 (concentration killing 50% of cells) [18]: > 100 µM
- TGI [18]: > 100 µM
- GI50 [19]: 40.7 µM
- LC50 [19]: > 100 µM
- TGI [19]: > 100 µM
- growth at 10 µM [20]: 17.5%
- GI50 [21]: 20.4 µM
- CC50 [21]: > 100 µM
- TGI [21]: > 100 µM
- growth at 10 µM [27]: 87.1%
- GI50 [22]: 38.9 µM
- LC50 [22]: > 100 µM
- TGI [22]: > 100 µM
- GI50 [23]: 33.9 µM
- LC50 [23]: > 100 µM
- TGI [23]: > 100 µM
- GI50 [24]: 61.7 µM
- LC50 [24]: > 100 µM
- TGI [24]: > 100 µM
- GI50 [25]: 34.7 µM
- LC50 [25]: > 100 µM
- TGI [25]: > 100 µM
- GI50 [26]: 32.4 µM
- LC50 [26]: > 100 µM
- TGI [26]: > 100 µM
- growth at 10 µM [28]: 100%
